FLuc inhib CS = counter-screen for luciferase assay inhibitors: firefly luciferase inhibition; P08659; ATPLite firefly luciferase biochemical luminescence, 10 min; inhibition, % at 10 µM; 200,000 tested, 1.5% active; AID 1006;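 active means inhibition above about 50% when tested at 10 µM, limit read from the data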
STAT1 act = STAT1 signaling activation; activation (% of control), % at 5.5 µM; NIH 3T3 STAT1-luciferase reporter, IFN-gamma, luminescence; 100% = IFN-gamma alone, no compound; AID 932; 200,000 tested, 2.6% active;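 active means activation above the screen-wide mean activation plus 3 SD, cut at about 130% in these data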;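 further: raw ratio to IFN-gamma control signal so 100% means no change and 0% no light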
APP 5'UTR act = activates APP 5'UTR luciferase reporter | SH-SY5Y APP 5'UTR luciferase reporter, luminescence; zero percent = DMSO vehicle wells | activation, % at 2 µM | 190,000 tested, 1% active;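 active means activation above a set limit, based on mean plus 3 SD of controls, cut at about 140% in these data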
FLuc act counter = affects firefly luciferase, flagging false hits in luciferase stimulation screens | P08659 | ATPlite luciferase biochemical, luminescence, 10 min; 0 = ATP-free wells, 1 = DMSO control | activation factor at 10 µM | 200,000 tested, under 10 active;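 active means luciferase activation factor, scaled between plate controls, of at least 2 with compound at 10 µM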
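Material: Luciferase/luciferin reagent mix; Doses: test compounds dosed from 2 mM stocks in 100% DMSO; Schedule: 10 min incubation after luciferase reagent addition, room temperature; Measured by: luminescence from luciferase reaction; Read-out: luminescence gain marking luciferase activators.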
NF-kB expr up = NF-kB expression increase, human neuronal cells. 190,000 tested, 1.6% active. NF-kB reporter expression; active compounds read high. fold change at 12.5 µM; in the data active means fold change above about 3.3
Rad51 HR inh = blocks human Rad51 in homologous recombination. Q06609. hRad51 DNA strand exchange, fluorescence dequenching. 200,000 tested, 0.085% active. inhibition, % at 10 µM;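 active means inhibition above 40% at the single screening dose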;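 further: 0% = DMSO control wells and 100% = blanks with heterologous ssDNA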
Target sequence (Q06609 whole entry, looked up): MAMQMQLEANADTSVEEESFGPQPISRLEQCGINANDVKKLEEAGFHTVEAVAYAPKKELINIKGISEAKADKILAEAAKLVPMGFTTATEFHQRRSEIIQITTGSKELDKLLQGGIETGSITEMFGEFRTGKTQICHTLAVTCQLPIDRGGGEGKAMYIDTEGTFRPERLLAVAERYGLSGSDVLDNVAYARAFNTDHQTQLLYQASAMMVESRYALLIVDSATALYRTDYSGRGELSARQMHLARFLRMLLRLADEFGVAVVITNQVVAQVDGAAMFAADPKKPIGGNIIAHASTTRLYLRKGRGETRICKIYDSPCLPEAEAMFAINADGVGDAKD
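material = hRad51 filaments on single-stranded DNA | timing = filaments 15 min 37 °C, then compound 30 min | signal = FRET fluorescence dequenching, excitation 485 nm, emission 520 nm | benchmarks = control wells and blank wells on each plate | evaluation = percent inhibition relative to plate controls and blanks | compound = 10 µM final, single point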
* marks the source's active call; other numbers are inactive results; i = inactive; . = no result given. An excerpt weighted towards active compounds, which were near 3.9% of everything screened.

SMILES	FLuc inhib CS	STAT1 act	APP 5'UTR act	FLuc act counter	NF-kB expr up	Rad51 HR inh
C/C(=N\O)C(C)Oc1ccc(Cl)cc1 (centres undefined)	-6	95	-22	1.1	1.1	16
COC(=O)c1ccccc1NC(=O)C(C)c1ccc([N+](=O)[O-])cc1 (centres undefined)	-3	95	-2	1	0.91	42*
CCOc1ccc(S(=O)(=O)NC(C)C)cc1C(N)=O	-5	98	5	1.1	0.93	-17
O=C(Nc1ccc(-c2nc3cccnc3s2)cc1)c1ccc(Br)o1	3	131*	33	1	2.3	-1
O=C1/C(=C\c2ccco2)CCC/C1=C\c1ccco1	15	123	101	0.9	5.9*	-135
CN1CCc2c(sc3c2C(=O)NC(c2ccccc2)N3)C1 (centres undefined)	1	106	-3	1	0.8	.
O=C(Nc1ccc(Cl)cn1)c1ccc2ccccc2n1	24	112	10	0.8	3.2	13
O=c1oc2ccccc2cc1-c1nc2ccccc2o1	36	122	152*	0.6	4.4*	2
Nc1ccc(CCc2nc3ccccc3o2)cc1	48	138*	163*	0.5	3	3
C=CCSc1nnc(NC(=O)c2cccc(S(=O)(=O)N(C)c3ccccc3)c2)s1	-4	105	0	1	1.1	-6
CS(=O)(=O)c1ccc2nc(NC(=O)c3cccs3)sc2c1	91*	88	117	0.1	2.7	8
O=C(COc1ccccc1)n1nc(-c2ccc(Cl)cc2)nc1NCc1ccco1	4	143*	54	1	1.8	-4
O=C(Cn1cncn1)N/N=C/c1ccccc1O	.	.	.	.	.	-1
C#CCN1C(=O)S/C(=C/C=C/c2ccc(N(C)C)cc2)C1=O	32	136*	106	0.7	3.2	i
CCCN1C(=O)c2ccc(C(=O)NC3=NCCS3)cc2C1=O	5	99	.	0.9	1.1	1
CCOc1ccc(C(=O)NC(Cc2ccccc2)C(=O)OC)cc1 (centres undefined)	53*	107	56	0.5	1.5	5
Cc1ccc(NC(=O)c2cc(-c3cccs3)on2)cc1	7	130*	13	0.9	2.4	-1
Cc1[nH]c(-c2ccc3c(c2)OCO3)nc1C(=O)O	6	98	-14	0.9	1.4	-7
C/C(=N\NC(=O)c1nn(C)c(C)c1Br)c1cccc(NC(=O)c2ccc(F)cc2)c1	69*	139*	60	0.3	1.4	21
CC(C)Oc1ccccc1/C=N/NC(=O)c1ccc(F)cc1	17	102	0	0.8	1.2	.
COc1cccc(-c2csc(NC(C)=O)n2)c1	18	137*	62	0.8	3.1	10
Cc1cccc(NC(=O)Nc2cccc(C)n2)n1	6	111	18	0.9	1.5	0
O=C1NC(c2ccccc2)=N/C1=C/c1ccco1	73*	101	109	0.3	2.2	-1
C[c-]1[c-](C)[c-](C)[c-](C)[c-]1C.[Fe].c1cc2nccc(N3CCCC3)[c-]2c1 (centres undefined)	.	.	.	.	.	-9
COc1cc(-c2nc(-c3ccccn3)no2)cc(OC)c1OC	6	116	119	0.9	1.7	-5
SMILES	FLuc inhib CS	STAT1 act	APP 5'UTR act	FLuc act counter	NF-kB expr up	Rad51 HR inh
CCOc1ccc(-c2cc(C(=O)O)c3ccccc3n2)cc1	95*	92	66	0.1	2.7	-5
Cc1ccc(-c2nnc(SCC(=O)NC3CC3)n2N)cc1	.	.	.	.	.	10
COc1ccc(NC2=Nc3ccccc3CC2)cc1	5	132*	102	1	3.7*	4
Clc1ccc(/C=N/NC(=Nc2ccccc2)c2ccccn2)c(Cl)c1	-3	128	164*	1	3.1	.
CC(=O)NC(=S)Nc1ccc(NC(=O)c2cccnc2Cl)cc1	.	.	.	.	.	-5
COc1ccc2nc(C(C)O)[nH]c2c1 (centres undefined)	1	100	-4	1	1.3	11
CN(C)c1ccc(N=Nc2ccccc2C(=O)OCC(=O)N(C)c2ccccc2)cc1	65*	96	22	0.3	0.59	-9
CN1CCc2c(sc3c2C(=O)NC(c2ccccn2)N3)C1 (centres undefined)	3	104	8	1	1	-17
O=C(CCCn1cc([N+](=O)[O-])cn1)Nc1cccnc1	.	.	.	.	.	33
N/C(=N\OC(=O)CCCc1ccccc1)c1cccnc1	50*	109	17	0.5	1.1	.
CCOc1ccc(N2C(N)=NC(N)=NC2(C)C)cc1	-17	112	-6	1.2	2.2	2
COc1ccc(CCNC(=O)c2[nH]c(C)c(C(C)=O)c2C)cc1	-10	94	-13	1.1	0.79	-5
O=C1/C(=C\c2cccnc2)CCc2ccccc21	63*	98	15	0.4	1.6	.
COc1ccc2cc(-c3cc(C(=O)OCC(=O)NC4CCS(=O)(=O)C4)c4ccccc4n3)ccc2c1 (centres undefined)	95*	116	40	0	2.4	2
CCC(=O)NC(=S)Nc1ccc(NC(=O)c2ccc(Br)o2)cc1	-6	104	20	1.1	1.7	12
O=C1/C(=C/c2ccc(O)cc2)CCc2ccc([N+](=O)[O-])cc21	-6	98	11	1.1	1.1	-11
CCN(CC)S(=O)(=O)c1cccc(-c2cn3cc(C)ccc3n2)c1	23	126	61	0.8	1.3	-4
CC(C)(C)C(=O)OCc1nc(-c2ccc(C(F)(F)F)cc2)cs1	.	.	.	.	.	7
COc1cc(OC)cc(-c2nc3ccccc3s2)c1	23	124	65	0.8	2.1	-40
COc1ccc(CNC(=O)COC(=O)CCC2CCCCC2)cc1	-3	110	-13	1	1	-1
CC(C)(O)C#Cc1ccc(CN2CCN(Cc3ccsc3)C(CCO)C2)cc1 (centres undefined)	-8	96	-8	1.1	3.8*	-12
COc1ccccc1-n1cc(C(=O)NCC(=O)N2CCN(c3ccccc3)CC2)c2ccccc2c1=O	70*	136*	34	0.3	2.2	2
O=C(CC(=O)Nc1ccccn1)Nc1ccccn1	0	100	0	1	1.6	-6
CC(=O)Nc1ccc(-c2cn3ccsc3n2)cc1	67*	136*	64	0.3	3.4*	1
Fc1ccc(OCc2nc3ccccc3s2)cc1	64*	136*	269*	0.4	5.2*	-3
CCc1nc2cc3sc(CC)nc3cc2s1	38	148*	122	0.6	2.4	.
CC(C)Oc1cccc(-c2cc(C(=O)N3CCN(S(C)(=O)=O)CC3)c3ccccc3n2)c1	52*	123	-1	0.5	0.46	23

Assay outcomes from PubChem BioAssay.
